Data published in ChEMBL document CHEMBL4028851, “Discovery of Potent Small-Molecule Inhibitors of Ubiquitin-Conjugating Enzyme UbcH5c from α-Santonin Derivatives” (J Med Chem, 2017).
Active and inactive are the calls of the source. No cut-off for these calls is given here.

How the values were obtained:
[1] = Clearance in Sprague-Dawley rat at 1 mg/kg, iv by LC-MS/MS analysis; format: ADME, organism-based; details: in vivo
In short: (§1)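 Male Sprague-Dawley rats (about 200‒220 g; n = 6) were fasted overnight and given a single 1 mg/kg iv dose in DMSO:castor oil:saline (3:3:94). Blood was sampled from the orbital artery into heparin tubes. Plasma was analysed by LC/MS/MS (ESI, MRM), and parameters came from noncompartmental analysis. Values are mean ± SD.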

[2] = AUC (0 to infinity) in Sprague-Dawley rat at 1 mg/kg, iv by LC-MS/MS analysis; format: ADME, organism-based; design: dose 1 mg/kg, time infinity, route intravenous; details: in vivo
[3] = Half life in Sprague-Dawley rat at 1 mg/kg, iv by LC-MS/MS analysis; format: ADME, organism-based; details: in vivo; in short: as §1
[4] = Volume of distribution at steady state in Sprague-Dawley rat at 1 mg/kg, iv by LC-MS/MS analysis; format: ADME, organism-based; details: in vivo, read-out: Vdss; in short: as §1
[5] = target: Ubiquitin-conjugating enzyme E2 L3 (Homo sapiens) (UniProt P68036); assay: Inhibition of UbcH7 (unknown origin) at 2.5 to 10 uM preincubated for 15 mins followed by E1, Ub and ATP addition measured after 40 mins by Western blot analysis
[6] = target: T1, Ubiquitin-conjugating enzyme E2 C (Homo sapiens) (UniProt O00762); assay: Inhibition of UbcH10 (unknown origin) at 2.5 to 10 uM preincubated for 15 mins followed by E1, Ub and ATP addition measured after 40 mins by Western blot analysis
T1 sequence (whole entry): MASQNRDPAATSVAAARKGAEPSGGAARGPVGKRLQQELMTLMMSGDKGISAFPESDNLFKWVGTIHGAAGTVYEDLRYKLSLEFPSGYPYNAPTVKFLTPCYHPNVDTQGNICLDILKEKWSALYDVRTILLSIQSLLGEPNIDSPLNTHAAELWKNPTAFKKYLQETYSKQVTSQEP

[7] = target: T2, Ubiquitin-conjugating enzyme E2 K (Homo sapiens) (UniProt P61086); assay: Inhibition of E2-25K (unknown origin) at 2.5 to 10 uM preincubated for 15 mins followed by E1, Ub and ATP addition measured after 40 mins by Western blot analysis
T2 sequence (whole entry): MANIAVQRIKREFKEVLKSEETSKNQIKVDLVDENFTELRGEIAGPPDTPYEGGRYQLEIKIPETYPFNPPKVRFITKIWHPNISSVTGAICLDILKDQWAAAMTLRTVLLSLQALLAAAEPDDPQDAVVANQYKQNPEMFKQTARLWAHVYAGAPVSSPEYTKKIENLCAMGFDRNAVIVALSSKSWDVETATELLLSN

[8] = target: Ubiquitin-conjugating enzyme E2 D3 (Mus musculus) (UniProt P61079); assay: Inhibition of UbcH5c in mouse b.End3 cells assessed as decrease in TNF-alpha-mediated IkB-alpha phosphorylation preincubated for 2 hrs followed by TNF-alpha stimulation for 20 mins by Western blot analysis; format: cell-based
In short: (§2)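 bEnd.3 cells (DMEM, 10% FBS) were pretreated with compound at 2.5, 5 or 10 µM for 2 h, then stimulated with 20 ng/mL TNF-α (15 min in the methods, 20 min in the legend). Lysates were run on 10% SDS-PAGE and immunoblotted for phospho-IκBα, IκBα, phospho-p65 and p65, with GAPDH as loading control.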

[9] = target: Ubiquitin-conjugating enzyme E2 D3 (Mus musculus) (UniProt P61079); assay: Inhibition of UbcH5c in mouse b.End3 cells assessed as decrease in TNF-alpha-mediated IkB-alpha degradation preincubated for 2 hrs followed by TNF-alpha stimulation for 20 mins by Western blot analysis; format: cell-based; in short: as §2
[10] = target: Ubiquitin-conjugating enzyme E2 D3 (Mus musculus) (UniProt P61079); assay: Inhibition of UbcH5c in mouse b.End3 cells assessed as decrease in TNF-alpha-mediated p65 phosphorylation preincubated for 2 hrs followed by TNF-alpha stimulation for 20 mins by Western blot analysis; format: cell-based; in short: as §2
[11] = target: Ubiquitin-conjugating enzyme E2 D1 (Homo sapiens) (UniProt P51668); assay: Inhibition of UbcH5a (unknown origin) at 2.5 to 10 uM preincubated for 15 mins followed by E1, Ub and ATP addition measured after 40 mins by Western blot analysis
[12] = target: Ubiquitin-conjugating enzyme E2 D2 (Homo sapiens) (UniProt P62837); assay: Inhibition of UbcH5b (unknown origin) at 2.5 to 10 uM preincubated for 15 mins followed by E1, Ub and ATP addition measured after 40 mins by Western blot analysis
[13] = Tmax in Sprague-Dawley rat at 5 mg/kg, po via gavage by LC-MS/MS analysis; format: ADME, organism-based; details: in vivo
In short: (§3)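 Male Sprague-Dawley rats (about 200‒220 g; n = 6) were fasted overnight and gavaged with 5 mg/kg as a suspension in 0.5% methylcellulose. Blood was taken from the orbital artery at 0.083–24 h into heparin tubes. Plasma was quantified by LC/MS/MS (ESI, MRM), with noncompartmental analysis. Bioavailability was referenced to a 1 mg/kg iv dose. Values are mean ± SD.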

[14] = Half life in Sprague-Dawley rat at 5 mg/kg, po via gavage by LC-MS/MS analysis; format: ADME, organism-based; details: in vivo; in short: as §3
[15] = Oral bioavailability in Sprague-Dawley rat at 5 mg/kg via gavage by LC-MS/MS analysis; format: ADME, organism-based; details: in vivo; in short: as §3
[16] = Half life in rat plasma at 5 uM; format: ADME, cell-free
In short: (§4)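 Compound (5 µM final, from a 25 mM DMSO stock) was incubated at 37 °C in rat plasma (0–90 min) or rat whole blood (0, 5, 10, 30, 60, 90 min). Reactions were quenched with ice-cold acetonitrile, centrifuged, and the supernatants analysed.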

[17] = Half life in rat whole blood at 5 uM; format: ADME; in short: as §4
[18] = tested on: Rattus norvegicus; assay: Antiarthritic activity in Wistar rat Freund's adjuvant-induced arthritis model assessed as reduction in arthritis index score at 5 to 20 mg/kg, po qd administered on day 10 to 20 postimmunization measured every 2 to 3 days during compound dosing; format: functional, organism-based
In short: (§5)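 Adjuvant arthritis was induced by intradermal CFA (0.1 mL) into the base of the left hind paw (day 0), with a boost 10 days later. Rats were dosed orally once daily at 5 or 20 mg/kg from day 10 to day 20, with 10 rats per group. Vehicle controls received 0.3% sodium carboxymethylcellulose. Two blinded observers scored the animals every 2 or 3 days. Data are mean ± S.E.M.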

[19] = tested on: Rattus norvegicus; assay: Antiarthritic activity in Wistar rat Freund's adjuvant-induced arthritis model assessed as reduction in hind paw swelling at 5 to 20 mg/kg, po qd administered on day 10 to 20 postimmunization measured every 2 to 3 days during compound dosing; format: functional, organism-based; in short: as §5
[20] = tested on: Rattus norvegicus; assay: Antiarthritic activity in Wistar rat Freund's adjuvant-induced arthritis model assessed as protection against body weight loss at 5 to 20 mg/kg, po qd administered on day 10 to 20 postimmunization measured every 2 to 3 days during compound dosing; format: functional, organism-based; in short: as §5
[21] = target: Ubiquitin-conjugating enzyme E2 D3 (Mus musculus) (UniProt P61079); assay: Inhibition of UbcH5c in mouse b.End3 cells assessed as decrease in TNF-alpha-mediated IkB-alpha phosphorylation at 10 uM preincubated for 2 hrs followed by TNF-alpha stimulation for 20 mins by Western blot analysis; format: cell-based; in short: as §2
[22] = target: Ubiquitin-conjugating enzyme E2 D3 (Mus musculus) (UniProt P61079); assay: Inhibition of UbcH5c in mouse b.End3 cells assessed as decrease in TNF-alpha-mediated IkB-alpha degradation at 10 uM preincubated for 2 hrs followed by TNF-alpha stimulation for 15 mins by Western blot analysis

Sequence of Ubiquitin-conjugating enzyme E2 D3 (Mus musculus) (P61079 whole entry, looked up): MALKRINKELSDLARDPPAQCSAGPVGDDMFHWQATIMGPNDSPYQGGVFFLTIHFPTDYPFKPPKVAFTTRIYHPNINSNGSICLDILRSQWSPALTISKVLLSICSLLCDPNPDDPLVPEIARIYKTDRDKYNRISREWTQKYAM
Sequence of Ubiquitin-conjugating enzyme E2 L3 (Homo sapiens) (P68036 whole entry): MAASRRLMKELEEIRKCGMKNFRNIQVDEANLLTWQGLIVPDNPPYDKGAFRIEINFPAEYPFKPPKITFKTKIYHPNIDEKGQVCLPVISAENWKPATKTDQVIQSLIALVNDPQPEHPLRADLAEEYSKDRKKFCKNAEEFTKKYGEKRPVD
Sequence of Ubiquitin-conjugating enzyme E2 D1 (Homo sapiens) (P51668 whole entry): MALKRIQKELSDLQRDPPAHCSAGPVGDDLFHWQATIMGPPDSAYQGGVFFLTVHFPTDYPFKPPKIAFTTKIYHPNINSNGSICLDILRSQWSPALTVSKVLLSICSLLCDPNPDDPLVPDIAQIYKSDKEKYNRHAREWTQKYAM
Sequence of Ubiquitin-conjugating enzyme E2 D2 (Homo sapiens) (P62837 whole entry, looked up): as the sequence (P61079 whole entry, looked up) above, with N7H, S11N, D132E, S138A counted along it

- clearance [1]: 41.3 mL/min/kg
- AUC(0-inf) [2]: 408 ng·h/mL
- half-life [3]: 1.76 h
- Vd [4]: 6.26 L/kg
- inhibition [5]: Active
- inhibition [6]: Active
- inhibition [7]: inactive
- inhibition [8]: Dose-dependent effect
- inhibition [9]: Dose-dependent effect
- inhibition [10]: Dose-dependent effect
- inhibition [11]: Active
- inhibition [12]: Active
- Tmax [13]: 3.83 h
- half-life [14]: 2.86 h
- bioavailability [15]: 16.8%
- half-life at 5 µM [16]: 1.43 h
- half-life at 5 µM [17]: 0.663 h
- inhibition [21]: Active
- inhibition [22]: Active
SMILES: C=C1C(=O)O[C@H]2c3c(C)c(OCc4ccccc4Br)cc(C)c3CC[C@@H]12
- Activity [18]: Active
- Activity [19]: Active
- Activity [20]: inactive
